Data on eight compounds can be found in ChEMBL document CHEMBL1128433, “Novel 1,2-dithiins: synthesis, molecular modeling studies, and antifungal activity” (1995).

SMILES strings stand for the structures. In brackets after ≈: the same amount, converted by molar mass.

The MIC is the smallest concentration in the dilution series that meets the test's criterion for growth inhibition. High values mean weaker potency, low ones greater potency.

What all share (format): functional
The test system of assay [1] is Aspergillus fumigatus. Briefly: Antifungal activity against aspergillus fumigatus. In outline:
(§1)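 A. fumigatus grown on SAB agar 3–4 d at 35 °C; conidia used as inoculum at final 1 × 10^3 cfu/mL. Broth microdilution in SAB broth, 2-fold serial dilutions of compound dissolved in ethanol or DMSO. Incubated 48 h at 35 °C. MIC read by eye as the lowest concentration with no visible growth. Amphotericin B reference.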

Assay [2] deals with Candida albicans. Briefly: Antifungal activity against candida albicans. The procedure, abridged:
(§2)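 Candida grown 24 h at 35 °C on YM agar, then 6 h at 35 °C with rotation in GYB broth (2% glucose, 1% yeast extract). Final inoculum 2 × 10^3 cfu/mL. 96-well SAB broth microdilution, 2-fold series from ethanol or DMSO solutions. 24 h at 35 °C; MIC = lowest concentration without visible growth. Amphotericin B reference.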

The subject of a further assay is Pichia kudriavzevii. Kind of assay: Antifungal activity against candida krusei GK7831. The procedure, abridged: as §2
In another assay the test system is Candida parapsilosis. Kind of assay: Antifungal activity against candida parapsilosis CP18. As to conditions: Lodderomyces parapsilosis. In outline: as §2
Assay [3] deals with Cryptococcus neoformans. Kind of assay: Antifungal activity against cryptococcus neoformans. The procedure, abridged:
(§3)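 C. neoformans grown on YM agar 48 h at 35 °C, then 6 h in GYB broth at 35 °C with rotation. Final inoculum 2 × 10^4 cfu/mL. SAB broth microdilution with 2-fold serial dilutions (compound in ethanol or DMSO). Incubated 48 h at 35 °C; MIC read visually as the lowest concentration with no growth. Amphotericin B reference.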

For another assay, the system named is Candida tropicalis. Kind of assay: Antifungal activity against candida tropicalis 1525. The procedure, abridged: as §2
For a further assay, the system named is Trichophyton rubrum. Briefly: Antifungal activity against Trichophyton rubrum ATCC 18762. The procedure, abridged:
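T. rubrum grown on SAB agar 5–7 d at 25 °C; conidia as inoculum, final 1 × 10^4 cfu/mL. Compounds in ethanol or DMSO, 2-fold serial dilutions in SAB broth in 96-well plates. Incubated 7 d at 25 °C. MIC taken as the lowest concentration with no visible growth versus the growth-control wells. Amphotericin B was the reference.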

For assay [4], the system named is Aspergillus fumigatus. Kind of assay: Antifungal activity against aspergillus fumigatus WM-1. In outline:
as §1

Assay [5] deals with Candida albicans. Briefly: Antifungal activity against candida albicans A-26. In outline: as §2
Assay [6] deals with Candida albicans. Briefly: Antifungal activity against candida albicans B-311. In outline: as §2
The subject of assay [7] is Cryptococcus neoformans. Kind of assay: Antifungal activity against cryptococcus neoformans MI-106. In outline:
as §3

Consider `CC(=O)OCC1=CC=C(CO)SS1`, for which the MIC in the assay with Aspergillus fumigatus [1] worked out at 0.4 µg/mL (≈ 1.83 µM); against Candida albicans [2], 3.1 µg/mL (≈ 14.2 µM); against Pichia kudriavzevii, 1.25 µg/mL (≈ 5.73 µM); against Candida parapsilosis, 1.25 µg/mL (≈ 5.73 µM); against Cryptococcus neoformans [3] it was 0.2 µg/mL (≈ 0.916 µM); against Candida tropicalis, 1.25 µg/mL (≈ 5.73 µM). The lowest concentration to inhibit growth in the assay on Trichophyton rubrum (MIC) was 0.31 µg/mL (≈ 1.42 µM).
As to `O=C(OCC1=CC=C(CO)SS1)C1CC1`, the MIC worked out at 0.4 µg/mL (≈ 1.64 µM) in the assay on Aspergillus fumigatus [1]; 3.1 µg/mL (≈ 12.7 µM) in the assay with Candida albicans [2]; 1.25 µg/mL (≈ 5.12 µM) against Pichia kudriavzevii; 2.5 µg/mL (≈ 10.2 µM) with Candida parapsilosis; 1.6 µg/mL (≈ 6.55 µM) in the assay on Cryptococcus neoformans [3]; 1.25 µg/mL (≈ 5.12 µM) in the assay on Candida tropicalis. The compound further gave an MIC against Trichophyton rubrum of 0.31 µg/mL (≈ 1.27 µM).
For `OCC1=CC=C(/C=N/O)SS1`, the MIC was 1.6 µg/mL (≈ 8.45 µM) with Aspergillus fumigatus [1]; 1.6 µg/mL (≈ 8.45 µM) with Aspergillus fumigatus [4]; 1.6 µg/mL (≈ 8.45 µM) with Candida albicans [2]; 1.6 µg/mL (≈ 8.45 µM) against Candida albicans [5]; 1.6 µg/mL (≈ 8.45 µM) against Candida albicans [6]; 6.3 µg/mL (≈ 33.3 µM) against Pichia kudriavzevii. The MIC against Candida parapsilosis was found to be 3.1 µg/mL (≈ 16.4 µM); in the assay with Cryptococcus neoformans [3], 1.6 µg/mL (≈ 8.45 µM); in the assay with Cryptococcus neoformans [7] it was 1.6 µg/mL (≈ 8.45 µM); against Candida tropicalis it was 6.3 µg/mL (≈ 33.3 µM); in the assay with Trichophyton rubrum, 0.8 µg/mL (≈ 4.23 µM).
As to `O/N=C/C1=CC=C(/C=N/O)SS1`, the MIC in the assay with Aspergillus fumigatus [1] was 0.4 µg/mL (≈ 1.98 µM); against Aspergillus fumigatus [4], 0.2 µg/mL (≈ 0.989 µM); with Candida albicans [2], 0.1 µg/mL (≈ 0.494 µM); against Candida albicans [5], 0.2 µg/mL (≈ 0.989 µM); with Candida albicans [6], 0.1 µg/mL (≈ 0.494 µM); in the assay on Pichia kudriavzevii, 6.3 µg/mL (≈ 31.1 µM). Further, the MIC against Candida parapsilosis is 0.2 µg/mL (≈ 0.989 µM); in the assay on Cryptococcus neoformans [3], 0.8 µg/mL (≈ 3.96 µM); against Cryptococcus neoformans [7], 1.6 µg/mL (≈ 7.91 µM); in the assay on Candida tropicalis, 1.6 µg/mL (≈ 7.91 µM); against Trichophyton rubrum it was 0.05 µg/mL (≈ 0.247 µM).
Regarding `N#C/C=C/C1=CC=C(CO)SS1`, the MIC is 6.3 µg/mL (≈ 31.9 µM) with Aspergillus fumigatus [1], 12.5 µg/mL (≈ 63.4 µM) in the assay with Candida albicans [2] and 3.1 µg/mL (≈ 15.7 µM) in the assay on Cryptococcus neoformans [3].
The matching figures for `OCC1=CC=C(CO)SS1`: 2 µg/mL (≈ 11.3 µM), 16 µg/mL (≈ 90.8 µM) and 31 µg/mL (≈ 176 µM).
Consider `O=C(OCC1=CC=C(COC(=O)C2CC2)SS1)C1CC1`, for which the results for the MIC with Aspergillus fumigatus [1], against Candida albicans [2] and in the assay on Cryptococcus neoformans [3] were 1.6 µg/mL (≈ 5.12 µM), 6.3 µg/mL (≈ 20.2 µM) and 3.1 µg/mL (≈ 9.92 µM), respectively.
Regarding `CC(=O)OCC1=CC=C(COC(C)=O)SS1`, the MIC against Aspergillus fumigatus [1] was determined as 0.63 µg/mL (≈ 2.42 µM); against Candida albicans [2], 1.25 µg/mL (≈ 4.8 µM); against Cryptococcus neoformans [3], 0.63 µg/mL (≈ 2.42 µM).
